ASAP1 GAP inh = blocks human ASAP1-stimulated Arf1 GTP hydrolysis; GDP FP detection; inhibition, % at 16.5 µM; 360,000 compounds, 0.19% hits; AID 624377; in the data active = inhibition above about 25%;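 also: 0% = vehicle with enzyme and substrate and 100% = no enzyme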
ARFGAP1 inhibitor = rat ARFGAP1 inhibition | Arfgap1-stimulated ARF1 GTP hydrolysis, GDP FP detection | Q62848 | inhibition, % at 16.5 µM | 360,000 compounds, 0.26% hits | AID 651572;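 active = inhibition above a per-plate limit, mean inhibition of low control wells plus 3 SD, cut at about 25% in these data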;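 also: 0% = DMSO wells with enzyme and 100% = wells lacking Arfgap1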
Target sequence (Q62848 1-136 limits assumed): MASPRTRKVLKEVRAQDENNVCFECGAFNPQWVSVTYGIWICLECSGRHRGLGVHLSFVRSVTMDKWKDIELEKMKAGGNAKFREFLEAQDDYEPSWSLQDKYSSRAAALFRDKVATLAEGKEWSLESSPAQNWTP
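Assay system: purified rat His6-Arfgap1 residues 1-136 (GAP domain); Reagent: human Δ17 ARF1 bound to GTP; Dosing: 16.5 µM single point, 1.26% DMSO; Times: GTP hydrolysis reaction 2 h at 25 °C; Signal: FP, GDP Alexa 633 tracer displaced from anti-GDP antibody, 620/688 nm; Measure: % inhibition from polarization.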
VIM-2 inh = inhibitors of Pseudomonas aeruginosa VIM-2 metallo-beta-lactamase. 290,000 compounds, 0.89% hits. purified VIM-2, nitrocefin hydrolysis, epi-absorbance fluorescence. inhibition, % at 5.6 µM;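 active = inhibition above the mean of all tested compounds plus 3 SD, cutoff set per screening run, cut at about 7.5% in these data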;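 also: red hydrolysis product quenches plate fluorescence so inhibitors raise well fluorescence; 0% = enzyme with DMSO and 100% = DMSO without enzyme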
Calb FLC = C. albicans growth modulation with fluconazole. AID 1979. 300,000 compounds, 0.57% hits. growth inhibition, % (concentration not given with the values). C. albicans CaCi-2 + fluconazole, Alamar Blue growth, 48 h;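 active = growth inhibition above about 58% in most replicates, limit read from the data, passing the limit was not always enough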;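 also: all wells also contain fluconazole at 8 µg/ml as a sub-toxic cotreatment; 0% = median of DMSO wells and 100% = median of geldanamycin control wells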
IMP-1 inh-1 = inhibitors of Pseudomonas aeruginosa IMP-1 metallo-beta-lactamase; 290,000 compounds, 0.45% hits; AID 1556; inhibition, % at 5.6 µM; purified IMP-1, nitrocefin hydrolysis, epi-absorbance fluorescence;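 active = inhibition above the mean plus 3 SD of all compounds in the same screening run, cut at about 4.5% in these data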;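 also: 0% = IMP-1 with DMSO and 100% = DMSO wells lacking enzyme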
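Material – recombinant IMP-1 enzyme, purified · Amount – IMP-1 0.2 nM before substrate addition · Medium – HEPES buffer pH 7.1 with ZnSO4 and Brij 35 · Timing – 25 °C, 15 min preincubation, 25 min reaction · Measured by – plate fluorescence quenching by hydrolysis product, ex 480/em 530 nm · Read-out – percent enzyme inhibition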
PHOSPHO1 inh = inhibitors of human PHOSPHO1 phosphatase. Q8TCT1. recombinant PHOSPHO1, absorbance phosphatase assay. inhibition, % at 13.3 µM. 290,000 compounds, 1.1% hits. AID 1565; in the data active = inhibition above about 60%
Target sequence (Q8TCT1 whole entry, looked up): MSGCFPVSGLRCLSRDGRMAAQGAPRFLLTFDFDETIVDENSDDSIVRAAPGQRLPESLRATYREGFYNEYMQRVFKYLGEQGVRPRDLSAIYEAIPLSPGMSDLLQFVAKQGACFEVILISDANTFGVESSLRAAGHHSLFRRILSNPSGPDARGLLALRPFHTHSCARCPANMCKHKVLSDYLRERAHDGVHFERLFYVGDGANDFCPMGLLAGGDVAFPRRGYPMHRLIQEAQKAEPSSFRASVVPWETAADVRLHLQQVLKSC
IMP-1 inh-2 = blocks IMP-1 metallo-beta-lactamase in VIM-2 selectivity screen; purified IMP-1, nitrocefin hydrolysis, epi-absorbance fluorescence; inhibition, % at 5.6 µM; shares compounds with VIM-2 inh; AID 1856; 1,300 tested, under 10 active; call rule not given here;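 also: 0% = enzyme with vehicle and 100% = vehicle without enzyme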
VIM-2 FRET inh = counter-screen for VIM-2 inhibitors: epi-absorbance artifacts via FRET; shares compounds with VIM-2 inh; purified VIM-2, CCF2 FRET substrate hydrolysis; inhibition, % at 5.6 µM; 1,300 compounds, 23% hits; AID 1857;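 active = inhibition above the mean of all tested compounds plus 3 SD, cut at about 19% in these data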;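 also: 0% = VIM-2 plus DMSO and 100% = no enzyme wells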
TEM-1 inh = blocks E. coli TEM-1 beta-lactamase in VIM-2 selectivity screen; inhibition, % at 5.6 µM; shares compounds with VIM-2 inh; AID 1866; Purified TEM-1, nitrocefin hydrolysis, epi-absorbance fluorescence; 1,300 compounds, 3% hits;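 active = inhibition above that campaign's mean inhibition plus 3 SD, cut at about 0.46% in these data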;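 also: 0% = TEM-1 with DMSO and 100% = TEM-1 with 100 µM potassium clavulanate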
VIM-2 confirm 2 = confirmation of P. aeruginosa VIM-2 metallo-beta-lactamase inhibitors; shares compounds with VIM-2 inh; purified VIM-2, nitrocefin hydrolysis, epi-absorbance; inhibition, % at 5.6 µM; 1,300 compounds, 96% hits;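 active = inhibition of the VIM-2 beta-lactamase enzyme above about 11% from the earlier first-round screen, limit read from the data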;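 also: 0% = VIM-2 with DMSO and 100% = buffer wells without enzyme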
* = called active by the depositor; · = no result shown. An excerpt weighted towards active compounds, which were near 2.6% of everything screened.

SMILES	ASAP1 GAP inh	ARFGAP1 inhibitor	VIM-2 inh	Calb FLC	IMP-1 inh-1	PHOSPHO1 inh	IMP-1 inh-2	VIM-2 FRET inh	TEM-1 inh	VIM-2 confirm 2
O=C(Cn1cnc2ccccc2c1=O)N1CCOCC1	16.8	12.2	-0.6	-4.3	-0.5	6.0	·	·	·	·
CCc1cc2c(CN3CCN(CCO)CC3)cc(=O)oc2cc1O	-3.6	9.8	17.6*	-4.1	-3.0	10.6	-3.4	-19.1	-7.5	24.6*
O=C(N/N=C/C=C\c1ccccc1[N+](=O)[O-])c1cccs1	6.0	4.0	-3.5	-12.1	-5.8	-8.8	·	·	·	·
CC(C)OC(=O)CSc1nnc(-c2ccncc2)n1N	10.7	2.5	-1.4	-0.5	-1.3	-5.5	·	·	·	·
O=C(NCc1ccccc1)[C@H]1CCCN1C(=O)[C@H]1CCCN1C(=O)c1cccc(Cl)c1	5.6	-2.0	·	·	·	·	·	·	·	·
COc1ccc2c(c1OC)c(=O)n1c3ccc(OC(C)C(=O)NCCN4CCOCC4)cc3c3ccnc2c31 (configuration not stated)	6.0	11.5	17.7*	-2.2	-0.4	29.1	-0.8	-5.5	-8.7	25.8*
CCCn1c(SCC(=O)N2CCN(CC)CC2)nc2c1c(=O)n(C)c(=O)n2C	-4.3	0.8	52.2*	-1.6	-0.8	17.4	-3.8	1.1	-6.2	61.4*
Cc1c(Br)cc(C(=O)OC2CCN(C)CC2)c(C)c1C	3.5	23.3	13.2*	-6.8	0.2	-20.1	-1.5	2.1	-4.7	17.0*
Cc1noc(-c2ccccc2)c1NC(=O)Nc1ccc2nc([C@H]3C[C@H](O)[C@@H](CO)O3)[nH]c2c1	6.2	15.7	·	·	·	·	·	·	·	·
COc1ccc(-c2nn3c(-c4ccco4)nnc3s2)cc1OC	-15.2	0.5	53.8*	6.5	0.0	-6.4	-3.7	-8.9	-11.8	56.1*
CN(C)CCN(Cc1ccco1)C(=O)c1cc2c(Cl)nc3ccccc3c2s1	-9.1	5.1	12.7*	4.2	-0.9	48.5	-2.0	0.2	-4.0	36.4*
O=C1Nc2cc(C(=O)NCCCN3CCOCC3)ccc2S/C1=C/c1ccccc1F	-1.5	4.9	29.7*	39.9	-1.2	10.0	-3.2	49.5*	-6.3	34.0*
COC(=O)c1c(NC(=O)c2ccco2)sc2c1CC(C)(C)NC2(C)C	-11.2	1.9	13.5*	-11.2	1.3	27.4	-4.5	3.0	-8.1	17.1*
COc1ccc(Nc2c3c(nc4ccccc24)CCC3)c(OC)c1	5.8	3.8	19.2*	-2.5	0.1	32.6	-5.3	-2.8	-7.9	22.1*
O=C(COc1ccc2c3c(c(=O)oc2c1)CCC3)NCC(O)c1ccccc1 (configuration not stated)	-3.4	-3.0	14.1*	1.6	-1.5	22.2	-2.3	-1.7	-5.8	22.5*
Cc1ccc2nc(CN(C)C(=O)[C@@H](Cc3ccccc3)NC(=O)[C@H]3O[C@@H](n4cnc(C(N)=O)n4)[C@H](O)[C@@H]3O)[nH]c2c1	-7.4	-3.8	·	·	·	·	·	·	·	·
OC(Cc1cccc(C=NN2CCOCC2)n1)(C(F)(F)F)C(F)(F)F	13.1	9.0	·	·	·	·	·	·	·	·
CC1=CCC(C(=O)O)(C(=O)N/N=C/c2cccs2)C(c2ccc([N+](=O)[O-])cc2)C1 (configuration not stated)	-10.0	-1.3	31.0*	-3.4	-4.2	17.1	-4.0	8.5	-5.5	6.8
c1ccc(CN2CCN(CCCNc3ccc4nnc(-c5ccccc5)n4n3)CC2)cc1	·	·	62.4*	-7.4	-2.0	-11.7	-0.2	4.0	0.8*	76.1*
COC(=O)[C@]12C[C@H](CC(=O)N3CCN(C(=O)C4CC4)CC3)C(=O)N(Cc3ccccc3)C1=C[C@H](C(C)C)O[C@@H]2C1CC1	1.5	5.5	·	·	·	·	·	·	·	·
CCOC(=O)[C@]12CCC=C1N(CCC1=CCCCC1)C(=O)[C@H](CC(=O)N1CCOCC1)C2	5.8	1.9	·	·	·	·	·	·	·	·

High-throughput results (PubChem)
